Columns and labels:
Assay type in all cases: functional
PC-3 = test: Antiproliferative activity against Homo sapiens (human) PC3 cells at 5 uM measured after 72 hr by MTT assay; conditions: PC-3, 72 h
Outline: (§1)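 Cells plated at 3 × 10³/well in F-12 (PC3) or RPMI 1640 (A431) with 10% fetal bovine serum; compounds dissolved in DMSO, diluted in medium, exposed 72 h; vehicle control 0.1% DMSO. MTT cleavage to formazan read at 550 nm. Inhibition rate (%) = (A1 − A2)/A1 × 100, A1 untreated and A2 treated mean optical density; values as mean ± s.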

A-431 = test: Antiproliferative activity against Homo sapiens (human) A431 cells at 5 uM measured after 72 hr by MTT assay; conditions: A-431, 72 h; outline: as §1
Tobacco mosaic virus [1] = test: Antiviral activity against Tobacco mosaic virus (TMV) inoculated in left side of Nicotiana tabacum L. leaves assessed as inhibition of local lesion number at 500 mg/l measured after 3 to 4 days
Outline: (§2)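 Half-leaf test on Nicotiana tabacum L.: TMV mixed with an equal volume of compound solution for 30 min, then inoculated on the left half-leaf; right half received virus plus solvent as control. Local lesions counted 3-4 days after inoculation; three repetitions. Inhibition (%) = (control lesions − treated lesions)/control lesions.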

Amaranthus retroflexus [2] = test: Herbicidal activity against Amaranthus retroflexus assessed as inhibition effect at 1500 g/ha sprayed to the stem and leaves after seed germination
Outline: (§3)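 Post-emergence: compounds sprayed onto stems and leaves after seed germination; equal amount of water sprayed as control. Aerial tissue fresh weight measured 10 days after treatment; activity expressed as percent inhibition of aerial fresh weight.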

[3] = system: Brassica rapa subsp. oleifera; test: Herbicidal activity against Brassica rapa subsp. oleifera assessed as inhibition effect at 1500 g/ha sprayed to the stem and leaves after seed germination; outline: as §3
Tobacco mosaic virus [4] = test: Antiviral activity against Tobacco mosaic virus (TMV) inoculated in whole leaves of Nicotiana tabacum L. assessed as curative effect measured as local lesion number at 500 mg/l after 3 to 4 days
Outline: (§4)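 Same-age N. tabacum L. leaves dipped-inoculated over the whole leaf with TMV at 6 × 10^-3 mg/mL, then washed with water and dried. Compound solution smeared on left half, solvent on right half as control. Local lesions counted 3-4 days after inoculation; three repetitions. Inhibition (%) calculated from control versus treated average lesion numbers.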

Echinochloa crus-galli [5] = test: Herbicidal activity against Echinochloa crus-galli (barnyard grass) assessed as inhibition effect at 1500 g/ha sprayed to the stem and leaves after seed germination; outline: as §3
[6] = system: Brassica rapa subsp. oleifera; test: Herbicidal activity against Brassica rapa subsp. oleifera assessed as inhibition effect at 1500 g/ha sprayed soil immediately after seed planting
Outline: (§5)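 Pre-emergence: compounds sprayed onto soil immediately after seed planting; equal amount of water sprayed as control. Aerial tissue fresh weight measured 10 days after treatment; activity expressed as percent inhibition of aerial fresh weight.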

Amaranthus retroflexus [7] = test: Herbicidal activity against Amaranthus retroflexus assessed as inhibition effect at 1500 g/ha sprayed soil immediately after seed planting; outline: as §5
Echinochloa crus-galli [8] = test: Herbicidal activity against Echinochloa crus-galli (barnyard grass) assessed as inhibition effect at 1500 g/ha sprayed soil immediately after seed planting; outline: as §5
Tobacco mosaic virus [9] = test: Antiviral activity against Tobacco mosaic virus (TMV) inoculated in left side of Nicotiana tabacum L. leaves assessed as inhibition of local lesion number at 50 mg/l measured after 3 to 4 days; outline: as §2
Tobacco mosaic virus [10] = test: Antiviral activity against Tobacco mosaic virus (TMV) inoculated in whole leaves of Nicotiana tabacum L. assessed as curative effect measured as local lesion number at 50 mg/l after 3 to 4 days; outline: as §4

| SMILES | inhibition at 5 µM (PC-3) [%] | inhibition at 5 µM (A-431) [%] | inhibition at 500 µg/mL (Tobacco mosaic virus [1]) [%] | inhibition at 1500 g/ha (Amaranthus retroflexus [2]) [%] | inhibition at 1500 g/ha [3] [%] | inhibition at 500 µg/mL (Tobacco mosaic virus [4]) [%] | inhibition at 1500 g/ha (Echinochloa crus-galli [5]) [%] | inhibition at 1500 g/ha [6] [%] | inhibition at 1500 g/ha (Amaranthus retroflexus [7]) [%] | inhibition at 1500 g/ha (Echinochloa crus-galli [8]) [%] | inhibition at 50 µg/mL (Tobacco mosaic virus [9]) [%] | inhibition at 50 µg/mL (Tobacco mosaic virus [10]) [%] |
| --- | --- | --- | --- | --- | --- | --- | --- | --- | --- | --- | --- | --- |
| O=c1[nH]cc(F)c(=O)[nH]1 [FLUOROURACIL] | 41.1 | 30.7 | – | – | – | – | – | – | – | – | – | – |
| CCOC(=O)/C(C#N)=C(/Nc1ccc(Br)cc1)N[C@@H](C)c1ccccc1 | 24.7 | 19.3 | 0 | 0 | 35.3 | 3.4 | 34.3 | 1.29 | 0 | 10 | – | – |
| CCOC(=O)/C(C#N)=C(/Nc1ccc(C(F)(F)F)cc1)N[C@H](C)c1ccccc1 | 59.4 | 43.1 | 28.9 | 0 | 0 | 39.1 | 2.86 | 16.1 | 0 | 11.4 | – | – |
| CCOC(=O)/C(C#N)=C(/Nc1ccc([N+](=O)[O-])cc1)N[C@@H](C)c1ccccc1 | 0.7 | 18.1 | 5.3 | 0 | 32.1 | 13.1 | 13.3 | 25 | 0 | 14.3 | – | – |
| CCOC(=O)/C(C#N)=C(/Nc1ccc([N+](=O)[O-])cc1)N[C@H](C)c1ccccc1 | 2.9 | 23.6 | 89.1 | 0 | 17.2 | 43.1 | 0 | 21.4 | 0 | 18.6 | – | – |
| CCOC(=O)/C(C#N)=C(/Nc1ccc(Br)cc1)N[C@H](C)c1ccccc1 | 1.5 | 16.1 | 53.4 | 0 | 10.9 | 12.3 | 0 | 5.38 | 0 | 4.29 | – | – |
| CNCC(=O)N[C@@H](CO)C(=O)N[C@H]1[C@H](O)[C@@H](O)[C@H](n2ccc(N)nc2=O)O[C@@H]1C(N)=O [NINGNANMYCIN] | – | – | 88.9 | – | – | 28.9 | – | – | – | – | – | – |
| CCOC(=O)/C(C#N)=C(/NNC(=O)c1cc(OC)c(OC)c(OC)c1)N[C@H](C)c1ccccc1 | 32.1 | 25.1 | 46.4 | 0 | 3.13 | 26.7 | 7.62 | 0 | 26.3 | 5.71 | – | – |
| CCOC(=O)/C(C#N)=C(/Nc1ccc(C(F)(F)F)cc1)N[C@@H](C)c1ccccc1 | 49.1 | 39.9 | 6.1 | 0 | 30.5 | 15.2 | 5.71 | 21.4 | 10.5 | 10 | – | – |
| COc1ccc2c3c(c4cc(OC)c(OC)cc4c2c1)C[C@H]1CCCN1C3 [(-)-ANTOFINE] | – | – | – | – | – | – | – | – | – | – | 14 | 29.2 |
| CCOC(=O)/C(C#N)=C(/NNC(=O)c1cc(OC)c(OC)c(OC)c1)N[C@@H](C)c1ccccc1 | 3.2 | 29.4 | 7.5 | 0 | 18.8 | 12.1 | 0 | 0 | 10.5 | 7.14 | – | – |
